Measurements: article PMC4306506 (Journal of Medicinal Chemistry, 2014)
Positions of bridges follow the written chain, without caps; N, C: chain ends. Residues, ends and D or L forms follow the SMILES beside them.

What was measured:
[1] = Apparent solubility by absorbance at 280 nm; assay type: physicochemical; settings: PBS pH 7.4, absorbance at 280 nm
Procedure, shortened: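 About 1 mg test peptide in 200 μL PBS pH 7.4; upper reportable limit 5 mg/mL. Vortexed 30 s, centrifuged 13000g for 5 min. Supernatant A280 converted to concentration by Beer–Lambert, using extinction coefficients from each peptide's Trp and Tyr count. Samples kept at 4 °C and re-read at 24 and 48 h. Mean and standard deviation of three readings per sample.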

complement C3 = complement C3 (Homo sapiens, UniProt P01024); assay: Complement inhibition across biochemical and functional assays; settings: C3b ELISA, C5b-9 ELISA, hemolytic assay
[2] = phase II, NCT00473928 and NCT01157065; cited from earlier work

Sequence of complement C3 (P01024 23-667 limits assumed): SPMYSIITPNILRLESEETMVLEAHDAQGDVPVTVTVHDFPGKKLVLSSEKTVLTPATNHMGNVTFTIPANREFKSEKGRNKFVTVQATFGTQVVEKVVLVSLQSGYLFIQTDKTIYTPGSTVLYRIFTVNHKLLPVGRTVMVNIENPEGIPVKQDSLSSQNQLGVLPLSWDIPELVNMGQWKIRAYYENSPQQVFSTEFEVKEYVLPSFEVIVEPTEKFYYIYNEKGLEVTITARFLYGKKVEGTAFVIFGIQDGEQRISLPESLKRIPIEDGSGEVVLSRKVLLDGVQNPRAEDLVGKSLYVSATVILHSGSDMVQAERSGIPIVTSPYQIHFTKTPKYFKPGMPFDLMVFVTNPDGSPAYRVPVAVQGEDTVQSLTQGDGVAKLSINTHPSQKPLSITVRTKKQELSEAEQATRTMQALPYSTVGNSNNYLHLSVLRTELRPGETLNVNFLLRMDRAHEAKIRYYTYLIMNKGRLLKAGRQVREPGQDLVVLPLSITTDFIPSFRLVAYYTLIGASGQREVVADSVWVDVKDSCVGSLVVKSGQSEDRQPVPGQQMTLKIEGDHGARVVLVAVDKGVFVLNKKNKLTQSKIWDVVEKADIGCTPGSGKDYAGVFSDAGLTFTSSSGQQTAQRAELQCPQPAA
Sequence of complement C3 (P01024 672-1663 partner limits assumed): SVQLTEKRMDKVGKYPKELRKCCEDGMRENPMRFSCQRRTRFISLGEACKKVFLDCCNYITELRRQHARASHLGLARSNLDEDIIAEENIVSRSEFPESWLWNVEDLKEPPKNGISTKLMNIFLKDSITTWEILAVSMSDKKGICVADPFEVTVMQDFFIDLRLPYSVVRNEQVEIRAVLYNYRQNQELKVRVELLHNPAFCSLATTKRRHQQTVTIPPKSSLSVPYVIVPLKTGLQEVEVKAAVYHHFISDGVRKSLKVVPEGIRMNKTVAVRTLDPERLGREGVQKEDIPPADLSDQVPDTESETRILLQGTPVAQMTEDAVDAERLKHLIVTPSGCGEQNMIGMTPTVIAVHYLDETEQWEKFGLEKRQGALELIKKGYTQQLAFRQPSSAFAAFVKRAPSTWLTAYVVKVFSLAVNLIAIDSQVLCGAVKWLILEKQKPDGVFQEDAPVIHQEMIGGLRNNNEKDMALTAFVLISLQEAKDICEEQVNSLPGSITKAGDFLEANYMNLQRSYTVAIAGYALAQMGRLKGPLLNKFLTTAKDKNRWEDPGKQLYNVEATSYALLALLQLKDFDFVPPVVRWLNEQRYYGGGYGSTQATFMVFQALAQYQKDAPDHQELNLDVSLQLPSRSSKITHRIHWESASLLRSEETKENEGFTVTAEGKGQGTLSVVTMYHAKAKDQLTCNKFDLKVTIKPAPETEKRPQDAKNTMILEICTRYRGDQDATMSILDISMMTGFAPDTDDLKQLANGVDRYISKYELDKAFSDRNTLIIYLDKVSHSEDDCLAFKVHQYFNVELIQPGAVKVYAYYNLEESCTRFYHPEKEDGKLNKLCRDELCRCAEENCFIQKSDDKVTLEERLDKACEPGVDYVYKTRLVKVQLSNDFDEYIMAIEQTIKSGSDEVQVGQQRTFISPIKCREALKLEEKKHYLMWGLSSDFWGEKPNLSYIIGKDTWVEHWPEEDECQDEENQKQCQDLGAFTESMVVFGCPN

| Structure (SMILES) | Solubility, in words [1] | Complement inhibitory activity relative to controls, in words (complement C3) | Retinal thickness in AMD patients in comparison to ranibizumab [2] |
| --- | --- | --- | --- |
| CC[C@H](C)[C@H](NC(C)=O)C(=O)N[C@H]1CSSC[C@@H](C(=O)N[C@H](C(N)=O)[C@@H](C)O)NC(=O)[C@H](CCCNC(=N)N)NC(=O)[C@H](Cc2c[nH]cn2)NC(=O)[C@@](C)(CC)NC(=O)CNC(=O)[C@H](Cc2c[nH]c3ccccc23)NC(=O)[C@H](CC(=O)O)NC(=O)[C@H](CCC(N)=O)NC(=O)[C@H](Cc2c[nH]c3ccccc23)NC(=O)[C@H](C(C)C)NC1=O [Peptide 3, Ac- ICV W QDWG{Rea}HRCT-NH2] | greatly improved aqueous solubility | inhibitory activity similar to meW4A9 | – |
| C=CC[C@@]1(C)NC(=O)CNC(=O)[C@H](Cc2c[nH]c3ccccc23)NC(=O)[C@H](CC(=O)O)NC(=O)[C@H](CCC(N)=O)NC(=O)[C@H](Cc2c[nH]c3ccccc23)NC(=O)[C@H](C(C)C)NC(=O)[C@@H](NC(=O)[C@@H](NC(C)=O)[C@@H](C)CC)CSSC[C@@H](C(=O)N[C@H](C(N)=O)[C@@H](C)O)NC(=O)[C@H](CCCNC(=N)N)NC(=O)[C@H](Cc2c[nH]cn2)NC1=O [Peptide 4, Ac- ICV W QDWG{Aal}HRCT-NH2] | greatly improved aqueous solubility | inhibitory activity similar to meW4A9 | – |
| CC[C@H](C)[C@H](NC(C)=O)C(=O)N[C@H]1CSSC[C@@H](C(=O)N[C@H](C(N)=O)[C@@H](C)O)NC(=O)[C@H](CCCNC(=N)N)NC(=O)[C@H](Cc2c[nH]cn2)NC(=O)[C@](C)(CC)NC(=O)CNC(=O)[C@H](Cc2c[nH]c3ccccc23)NC(=O)[C@H](CC(=O)O)NC(=O)[C@H](CCC(N)=O)NC(=O)[C@H](Cc2c[nH]c3ccccc23)NC(=O)[C@H](C(C)C)NC1=O [Peptide 5, Ac- ICV W QDWG{Sea}HRCT-NH2] | greatly improved aqueous solubility | inhibitory activity similar to meW4A9 | – |
| CC(=O)N[C@@H](CC(N)=O)C(=O)N[C@@H](CC(N)=O)C(=O)N[C@@H](CC(C)C)C(=O)N[C@H]1CSSC[C@@H](C(=O)N[C@H](C(N)=O)[C@@H](C)O)NC(=O)[C@H](CCCNC(=N)N)NC(=O)[C@H](Cc2c[nH]cn2)NC(=O)[C@H](C)NC(=O)CNC(=O)[C@H](Cc2c[nH]c3ccccc23)NC(=O)[C@H](CC(=O)O)NC(=O)[C@H](CCC(N)=O)NC(=O)[C@H](Cc2c[nH]c3ccccc23)NC(=O)[C@H](C(C)C)NC1=O [Peptide 7, Ac-NNLCV W QDWG A HRCT-NH2] (Ac-NNLCVWQDWGAHRCT-NH2; disulfide 4-14) | greatly improved aqueous solubility | inhibitory activity similar to meW4A9 | – |
| CC(=O)N[C@@H](CC(N)=O)C(=O)N[C@@H](CCCNC(=N)N)C(=O)N[C@@H](CC(C)C)C(=O)N[C@H]1CSSC[C@@H](C(=O)N[C@H](C(N)=O)[C@@H](C)O)NC(=O)[C@H](CCCNC(=N)N)NC(=O)[C@H](Cc2c[nH]cn2)NC(=O)[C@H](C)NC(=O)CNC(=O)[C@H](Cc2c[nH]c3ccccc23)NC(=O)[C@H](CC(=O)O)NC(=O)[C@H](CCC(N)=O)NC(=O)[C@H](Cc2c[nH]c3ccccc23)NC(=O)[C@H](C(C)C)NC1=O [Peptide 8, Ac-NRLCV W QDWG A HRCT-NH2] (Ac-NRLCVWQDWGAHRCT-NH2; disulfide 4-14) | greatly improved aqueous solubility | inhibitory activity similar to meW4A9 | – |
| CC[C@H](C)[C@H](NC(=O)[C@H](CO)NC(=O)[C@H](CCCNC(=N)N)NC(C)=O)C(=O)N[C@H]1CSSC[C@@H](C(=O)N[C@H](C(N)=O)[C@@H](C)O)NC(=O)[C@H](CCCNC(=N)N)NC(=O)[C@H](Cc2c[nH]cn2)NC(=O)[C@H](C)NC(=O)CNC(=O)[C@H](Cc2c[nH]c3ccccc23)NC(=O)[C@H](CC(=O)O)NC(=O)[C@H](CCC(N)=O)NC(=O)[C@H](Cc2c[nH]c3ccccc23)NC(=O)[C@H](C(C)C)NC1=O [Peptide 9, Ac-RSICV W QDWG A HRCT-NH2] | greatly improved aqueous solubility | inhibitory activity similar to meW4A9 | – |
| CC[C@H](C)[C@H](NC(C)=O)C(=O)N[C@H]1CSSC[C@@H](C(=O)N[C@H](C(N)=O)[C@@H](C)O)NC(=O)[C@H](CCCNC(=N)N)NC(=O)[C@H](Cc2c[nH]cn2)NC(=O)[C@H](C)NC(=O)CNC(=O)[C@H](Cc2c[nH]c3ccccc23)NC(=O)[C@H](CC(=O)O)NC(=O)[C@H](CCC(N)=O)NC(=O)[C@H](Cc2cn(C)c3ccccc23)NC(=O)[C@H](C(C)C)NC1=O [meW4A9, Ac- ICV{meW}QDWG A HRCT-NH2] | – | – | did not yield reduced retinal thickness |
